{"source": "ChEMBL document CHEMBL4038302", "about": "“Fibroblast Activation Protein α Activated Tripeptide Bufadienolide Antitumor Prodrug with Reduced Cardiotoxicity” (J Med Chem, 2017)", "key": {"Mus musculus": {"system": "Mus musculus", "assay": "Cardiotoxicity in BALB/C nude mouse xenografted with human MDA-MB-231 cells assessed as change in LDH level at 12 umol/kg, iv administered starting on day 5 measured after day 22", "format": "toxicity, organism-based", "conditions": "in vivo", "in_short": "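Serum from xenograft mice given daily iv doses in 5% HS15: blood taken by cardiac puncture before sacrifice and spun at 3000 rpm for 20 min at 4 °C. D-LDH activity measured with a colorimetric kit. Mean ± SEM, n = 6; one-way ANOVA with Tukey's test against the 5% HS15 control.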"}, "MDA-MB-435": {"system": "MDA-MB-435", "assay": "Antiproliferative activity against wild type human MDA-MB-435 cells expressing FAP-alpha incubated for 48 hrs by MTT assay", "format": "functional, cell-based", "conditions": "MDA-MB-435, 48 h", "in_short": "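Cells grown in DMEM with 10% FBS and 1% penicillin-streptomycin at 37 °C, 5% CO2; 10% heat-inactivated FBS used during cytotoxicity testing to exclude serum FAP activity. Viability read by MTT; IC50 as mean ± SEM of at least three independent experiments. Transfected lines were made from MDA-MB-231 with human FAPα plasmid or empty pCMV6-Entry vector and checked by Western blot at 48 h.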"}}}
{"smiles": "C[C@]12CC[C@H](OC(=O)[C@H](Cc3c[nH]c4ccccc34)NC(=O)[C@@H]3CCCN3C(=O)CNC(=O)OCc3ccccc3)C[C@H]1CC[C@@H]1[C@@H]2[C@H](O)C(=O)[C@]2(C)[C@@H](c3ccc(=O)oc3)CC[C@]12O", "values": [{"measurement": "Activity", "setting": "Mus musculus", "value": "Non-Toxic"}, {"measurement": "IC50", "setting": "MDA-MB-435", "value": 10.6, "unit": "nM"}]}
